Reference: ChEMBL document CHEMBL4689842, “EUbOPEN Chemogenomics Library wave 1” (2021)
Values joined by “and” are separate entries in the source; they are usually repeats but may differ in a detail not shown here. Identical values can stand only once.

Tests used:
Format in all cases: toxicity, cell-based
[1] = system: Fibroblast; test: Multiplex assay against human fibroblast
Method in brief: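 Cells stained live at seeding with Hoechst33342, BioTracker Green Microtubule Cytoskeleton Dye, MitoTracker Red and Annexin V Alexa Fluor 680 were imaged on a CQ1 microscope at 37°C and 5% CO2 after compound addition. Their classification by CellPathfinder machine-learning gating ran from Hoechst high-intensity objects versus normal cells, to healthy, pyknosed or fragmented nuclei among normal cells, to mitotic or apoptotic among pyknosed cells. Tubulin, mitochondrial-mass and membrane-permeability phenotypes are per cents of healthy-nucleus cells.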

[2] = system: HEK-293T; test: Incucyte cell viability with HEK293T; settings: human, 10 µM, compound concentration 10 uM; note: filed as whole numbers so only -1 and 0 and 1 occur
[3] = system: U2OS; test: Incucyte cell viability with U2OS; settings: human, 10 µM, compound concentration 10 uM; note: filed as whole numbers so only -1 and 0 and 1 occur
[4] = 12 h, 1 µM, compound concentration 1 uM, replicate 1
[5] = 12 h, 1 µM, compound concentration 1 uM, replicate 2
[6] = 12 h, 10 µM, compound concentration 10 uM, replicate 1
[7] = 12 h, 10 µM, compound concentration 10 uM, replicate 2
[8] = 24 h, 1 µM, compound concentration 1 uM, replicate 1
[9] = 24 h, 1 µM, compound concentration 1 uM, replicate 2
[10] = 24 h, 10 µM, compound concentration 10 uM, replicate 1
[11] = 24 h, 10 µM, compound concentration 10 uM, replicate 2
[12] = 48 h, 10 µM, compound concentration 10 uM, replicate 1
[13] = 48 h, 10 µM, compound concentration 10 uM, replicate 2
[14] = 6 h, replicate number 1, timepoint 6 hours
[15] = 12 h, replicate number 1, timepoint 12 hours
[16] = 18 h, replicate number 1, timepoint 18 hours
[17] = 24 h, replicate number 1, timepoint 24 hours

In the case of `COc1cc(N2CCC(N(C)C)CC2)ccc1Nc1ncc(Cl)c(Nc2ccccc2P(C)(C)=O)n1`, the “Population Apoptotic (%)” value [1, 4] is reported as 64%, the “Population Fragmented Nuclei (%)” value [1, 4] is reported as 26% and the “Population Healthy Nuclei (%)” value [1, 4] is reported as 56%. The “Population Hoechst High Intensity Objects (%)” value [1, 4] was 14%, the “Population Membrane Permeable-Phenotype (%)” value [1, 4] was 8% and the “Population Mitochondria Different-Phenotype (%)” value [1, 4] was 6%. For the same compound, the “Population Mitotic Cells (%)” value [1, 4] was 35%, the “Population Normal (%)” value [1, 4] was 85% and the “Population Pyknosed Nuclei (%)” value [1, 4] was 16%. The “Population Tubulin-Different-Phenotype (%)” value [1, 4] was 6%, the “Total Cell Count” value [1, 4] was 202 and the “Population Apoptotic (%)” value [1, 5] was 42%. The “Population Fragmented Nuclei (%)” value [1, 5] was 52%, the “Population Healthy Nuclei (%)” value [1, 5] was 31% and the “Population Hoechst High Intensity Objects (%)” value [1, 5] was 24%. For the same compound, the “Population Membrane Permeable-Phenotype (%)” value [1, 5] was 14%, the “Population Mitochondria Different-Phenotype (%)” value [1, 5] was 7% and the “Population Mitotic Cells (%)” value [1, 5] was 57%. For the same compound, the “Population Normal (%)” value [1, 5] was 75%, the “Population Pyknosed Nuclei (%)” value [1, 5] was 15% and the “Population Tubulin-Different-Phenotype (%)” value [1, 5] was 21%. For the same compound, the “Total Cell Count” value [1, 5] was 58, the “Population Apoptotic (%)” value [1, 6] was 73% and 69% and the “Population Fragmented Nuclei (%)” value [1, 6] was 27% and 24%. For the same compound, the “Population Healthy Nuclei (%)” value [1, 6] was 45% and 57%, the “Population Hoechst High Intensity Objects (%)” value [1, 6] was 13% and the “Population Mitochondria Different-Phenotype (%)” value [1, 6] was 7% and 6%. For the same compound, the “Population Mitotic Cells (%)” value [1, 6] was 26% and 30%, the “Population Normal (%)” value [1, 6] was 86% and the “Population Pyknosed Nuclei (%)” value [1, 6] was 27% and 17%. For the same compound, the “Total Cell Count” value [1, 6] was 98 and 215, the “Population Apoptotic (%)” value [1, 7] was 37% and 88% and the “Population Fragmented Nuclei (%)” value [1, 7] was 45% and 26%. For the same compound, the “Population Healthy Nuclei (%)” value [1, 7] was 32%, the “Population Hoechst High Intensity Objects (%)” value [1, 7] was 39% and 16% and the “Population Membrane Permeable-Phenotype (%)” value [1, 7] was 8% and 15%. For the same compound, the “Population Normal (%)” value [1, 7] was 60% and 83%, the “Population Pyknosed Nuclei (%)” value [1, 7] was 21% and 40% and the “Population Tubulin-Different-Phenotype (%)” value [1, 7] was 41% and 90%. For the same compound, the “Total Cell Count” value [1, 7] was 61 and 73, the “Population Apoptotic (%)” value [1, 8] was 96% and the “Population Fragmented Nuclei (%)” value [1, 8] was 18%. The “Population Healthy Nuclei (%)” value [1, 8] was 65%, the “Population Hoechst High Intensity Objects (%)” value [1, 8] was 14% and the “Population Membrane Permeable-Phenotype (%)” value [1, 8] was 6%. The “Population Mitotic Cells (%)” value [1, 8] was 3%, the “Population Normal (%)” value [1, 8] was 85% and the “Population Pyknosed Nuclei (%)” value [1, 8] was 16%. For the same compound, the “Population Tubulin-Different-Phenotype (%)” value [1, 8] was 4%, the “Total Cell Count” value [1, 8] was 204 and the “Population Apoptotic (%)” value [1, 9] was 57%. The “Population Fragmented Nuclei (%)” value [1, 9] was 43%, the “Population Healthy Nuclei (%)” value [1, 9] was 38% and the “Population Hoechst High Intensity Objects (%)” value [1, 9] was 32%. For the same compound, the “Population Membrane Permeable-Phenotype (%)” value [1, 9] was 0%, the “Population Mitochondria Different-Phenotype (%)” value [1, 9] was 6% and the “Population Mitotic Cells (%)” value [1, 9] was 42%. For the same compound, the “Population Normal (%)” value [1, 9] was 67%, the “Population Pyknosed Nuclei (%)” value [1, 9] was 17% and the “Population Tubulin-Different-Phenotype (%)” value [1, 9] was 13%. For the same compound, the “Total Cell Count” value [1, 9] was 58, the “Population Apoptotic (%)” value [1, 10] was 68% and 88% and the “Population Fragmented Nuclei (%)” value [1, 10] was 29% and 31%. The “Population Healthy Nuclei (%)” value [1, 10] was 50% and 54%, the “Population Hoechst High Intensity Objects (%)” value [1, 10] was 13% and the “Population Mitochondria Different-Phenotype (%)” value [1, 10] was 14% and 9%. The “Population Mitotic Cells (%)” value [1, 10] was 31% and 11%, the “Population Normal (%)” value [1, 10] was 86% and the “Population Pyknosed Nuclei (%)” value [1, 10] was 19% and 14%. The “Total Cell Count” value [1, 10] was 94 and 210, the “Population Apoptotic (%)” value [1, 11] was 66% and 92% and the “Population Fragmented Nuclei (%)” value [1, 11] was 47% and 26%. The “Population Healthy Nuclei (%)” value [1, 11] was 35% and 15%, the “Population Hoechst High Intensity Objects (%)” value [1, 11] was 39% and 38% and the “Population Normal (%)” value [1, 11] was 60% and 61%. For the same compound, the “Population Tubulin-Different-Phenotype (%)” value [1, 11] was 41% and 100%, the “Total Cell Count” value [1, 11] was 56 and 75 and the “Population Apoptotic (%)” value [1, 12] was 87%. For the same compound, the “Population Fragmented Nuclei (%)” value [1, 12] was 47%, the “Population Healthy Nuclei (%)” value [1, 12] was 41% and the “Population Hoechst High Intensity Objects (%)” value [1, 12] was 22%. The “Population Membrane Permeable-Phenotype (%)” value [1, 12] was 20%, the “Population Mitochondria Different-Phenotype (%)” value [1, 12] was 23% and the “Population Mitotic Cells (%)” value [1, 12] was 12%. For the same compound, the “Population Normal (%)” value [1, 12] was 77%, the “Population Pyknosed Nuclei (%)” value [1, 12] was 10% and the “Population Tubulin-Different-Phenotype (%)” value [1, 12] was 70%. The “Total Cell Count” value [1, 12] was 94, the “Population Apoptotic (%)” value [1, 13] was 66% and the “Population Fragmented Nuclei (%)” value [1, 13] was 34%. For the same compound, the “Population Healthy Nuclei (%)” value [1, 13] was 61%, the “Population Hoechst High Intensity Objects (%)” value [1, 13] was 16% and the “Population Membrane Permeable-Phenotype (%)” value [1, 13] was 22%. The “Population Mitochondria Different-Phenotype (%)” value [1, 13] was 9%, the “Population Mitotic Cells (%)” value [1, 13] was 33% and the “Population Normal (%)” value [1, 13] was 83%. The “Population Pyknosed Nuclei (%)” value [1, 13] was 4%, the “Population Tubulin-Different-Phenotype (%)” value [1, 13] was 56% and the “Total Cell Count” value [1, 13] was 86. The “Growth Rate” value [2, 14] was 0, the “Growth Rate” value [2, 15] was 0 and the “Growth Rate” value [2, 16] was 0. For the same compound, the “Growth Rate” value [2, 17] was 0, the “Growth Rate” value ([3]; 0 h, replicate number 1, timepoint 0 hours) was 0 and the “Growth Rate” value [3, 14] was 0. For the same compound, the “Growth Rate” value [3, 15] was 0, the “Growth Rate” value [3, 16] was 0 and the “Growth Rate” value [3, 17] was 0.
